Test results from ChEMBL document CHEMBL1955865, “Synthesis of novel spirooxindole derivatives by one pot multicomponent reaction and their antimicrobial activity” (2012).
Values after ≈ are worked out from the molar mass of the structure shown.

Tested on: Klebsiella aerogenes
Experiment: Antibacterial activity against Enterobacter aerogenes MTCC 111 at 1000 ug/disc after 24 hrs by disc diffusion assay
Type: functional
Conditions: MTCC 111, 24 h, read-out: IZ
Method in brief: (§1)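 Disc diffusion on Mueller Hinton agar. Cultures (about 10^4 CFU/ml) were swabbed on and dried 10 min. Discs loaded at 1000 µg/disc were left 30 min at room temperature for diffusion, with a solvent negative control. Plates were incubated 24 h at 37 °C. Inhibition zones were measured in mm, and the experiment was done twice.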

Structure (SMILES)	zone of inhibition at 1000 µg/disc [mm]
CN1CC2=C(C(=O)c3ccccc3C2=O)C12C(=O)Nc1ccc(I)cc12 (centres undefined)	12
C#CCN1C(=O)C2(C3=C(CN2C)C(=O)c2ccccc2C3=O)c2ccccc21 (centres undefined)	11

Tested on: Salmonella typhimurium
Experiment: Antibacterial activity against Salmonella Typhimurium MTCC 1251 after 24 hrs by two-fold serial dilution method
Type: functional, Salmonella enterica subsp. enterica serovar Typhimurium
Conditions: Salmonella enterica, MTCC 1251, 24 h
Method in brief: (§2)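 Bacteria grown in Mueller Hinton broth for 24 h at 37 °C and diluted to about 10^4 CFU/ml. Compound in 2% DMSO was serially diluted two-fold (1000 to 15.62 µg/ml) in medium in 96-well plates and inoculated. Plates were incubated 24 h at 37 °C. 5 µl of broth was spotted onto MHA, and MIC was taken as the lowest concentration with no visible growth on agar.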

Structure (SMILES)	MIC [µg/mL]
CN1CC2=C(C(=O)c3ccccc3C2=O)C12C(=O)Nc1ccc(I)cc12 (centres undefined)	125 (≈ 274 µM)
C#CCN1C(=O)C2(C3=C(CN2C)C(=O)c2ccccc2C3=O)c2ccccc21 (centres undefined)	62.5 (≈ 170 µM)

Tested on: Botrytis cinerea
Experiment: Antifungal activity against Botrytis cinerea at 1000 ug/disc after 48 hrs by disc diffusion assay
Type: functional
Conditions: read-out: IZ
Method in brief: (§3)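 Fungal disc diffusion with inoculum from SDA spores (filamentous) or SDB culture (yeast). Test cultures were swabbed on agar, and discs at 1000 µg/disc were left 30 min at room temperature, with a solvent negative control. Plates were incubated 48 h at 27 °C. Zone of inhibition was measured in mm, and the experiment was repeated twice.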

Structure (SMILES)	zone of inhibition at 1000 µg/disc [mm]
CN1CC2=C(C(=O)c3ccccc3C2=O)C12C(=O)Nc1ccc(I)cc12 (centres undefined)	12
C#CCN1C(=O)C2(C3=C(CN2C)C(=O)c2ccccc2C3=O)c2ccccc21 (centres undefined)	10

Tested on: Salmonella enterica subsp. enterica serovar Paratyphi B
Experiment: Antibacterial activity against Salmonella paratyphi B after 24 hrs by twofold serial dilution method
Type: functional
Conditions: not given
Method in brief: (§4)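 Broth microdilution in MHB following the standard bacterial reference method. Compound was dissolved in DMSO (2%) and serially diluted two-fold from 1000 to 15.62 µg/ml in 96-well plates, with an inoculum of about 10^4 CFU/ml. Streptomycin and ciprofloxacin were positive controls. After 24 h at 37 °C, 5 µl of broth was subcultured on MHA. MIC was the lowest concentration without visible growth on agar.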

Structure (SMILES)	MIC [µg/mL]
CN1CC2=C(C(=O)c3ccccc3C2=O)C12C(=O)Nc1ccc(I)cc12 (centres undefined)	500 (≈ 1100 µM)
C#CCN1C(=O)C2(C3=C(CN2C)C(=O)c2ccccc2C3=O)c2ccccc21 (centres undefined)	250 (≈ 679 µM)

Tested on: Klebsiella pneumoniae
Experiment: Antibacterial activity against Klebsiella pneumoniae MTCC 109 at 1000 ug/disc after 24 hrs by disc diffusion assay
Type: functional
Conditions: MTCC 109, 24 h, read-out: IZ
Method in brief: as §1

Structure (SMILES)	zone of inhibition at 1000 µg/disc [mm]
CN1CC2=C(C(=O)c3ccccc3C2=O)C12C(=O)Nc1ccc(I)cc12 (centres undefined)	11
C#CCN1C(=O)C2(C3=C(CN2C)C(=O)c2ccccc2C3=O)c2ccccc21 (centres undefined)	11

Tested on: Staphylococcus aureus
Experiment: Antibacterial activity against methicillin-resistant Staphylococcus aureus after 24 hrs by twofold serial dilution method
Type: functional
Conditions: not given
Method in brief: as §4

Structure (SMILES)	MIC [µg/mL]
CN1CC2=C(C(=O)c3ccccc3C2=O)C12C(=O)Nc1ccc(I)cc12 (centres undefined)	500 (≈ 1100 µM)
C#CCN1C(=O)C2(C3=C(CN2C)C(=O)c2ccccc2C3=O)c2ccccc21 (centres undefined)	125 (≈ 339 µM)

Tested on: Proteus vulgaris
Experiment: Antibacterial activity against Proteus vulgaris MTCC 1771 after 24 hrs by twofold serial dilution method
Type: functional
Conditions: MTCC 1771, 24 h
Method in brief: as §2

Structure (SMILES)	MIC [µg/mL]
CN1CC2=C(C(=O)c3ccccc3C2=O)C12C(=O)Nc1ccc(I)cc12 (centres undefined)	500 (≈ 1100 µM)
C#CCN1C(=O)C2(C3=C(CN2C)C(=O)c2ccccc2C3=O)c2ccccc21 (centres undefined)	500 (≈ 1360 µM)

Tested on: Proteus vulgaris
Experiment: Antibacterial activity against Proteus vulgaris MTCC 1771 at 1000 ug/disc after 24 hrs by disc diffusion assay
Type: functional
Conditions: MTCC 1771, 24 h, read-out: IZ
Method in brief: as §1

Structure (SMILES)	zone of inhibition at 1000 µg/disc [mm]
CN1CC2=C(C(=O)c3ccccc3C2=O)C12C(=O)Nc1ccc(I)cc12 (centres undefined)	10
C#CCN1C(=O)C2(C3=C(CN2C)C(=O)c2ccccc2C3=O)c2ccccc21 (centres undefined)	9

Tested on: Candida albicans
Experiment: Antifungal activity against Candida albicans MTCC 227 after 48 to 72 hrs by twofold serial dilution method
Type: functional
Conditions: not given
Method in brief: (§5)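 Broth two-fold serial dilution, 1000 to 15.62 µg/ml, with compound dissolved in 2% DMSO, in 96-well plates. Filamentous fungal spores came from 10-day SDA slants at 28 °C, and yeast from SDB grown 48 h at 28 °C. Incubation was 48-72 h at 28 °C. MIC was the lowest concentration with no visible fungal growth.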

Structure (SMILES)	MIC [µg/mL]
CN1CC2=C(C(=O)c3ccccc3C2=O)C12C(=O)Nc1ccc(I)cc12 (centres undefined)	250 (≈ 548 µM)
C#CCN1C(=O)C2(C3=C(CN2C)C(=O)c2ccccc2C3=O)c2ccccc21 (centres undefined)	250 (≈ 679 µM)

Tested on: Micrococcus luteus
Experiment: Antibacterial activity against Micrococcus luteus after 24 hrs by twofold serial dilution method
Type: functional
Conditions: not given
Method in brief: as §2

Structure (SMILES)	MIC [µg/mL]
CN1CC2=C(C(=O)c3ccccc3C2=O)C12C(=O)Nc1ccc(I)cc12 (centres undefined)	15.6 (≈ 34.2 µM)
C#CCN1C(=O)C2(C3=C(CN2C)C(=O)c2ccccc2C3=O)c2ccccc21 (centres undefined)	125 (≈ 339 µM)

Tested on: Staphylococcus aureus
Experiment: Antibacterial activity against methicillin-resistant Staphylococcus aureus at 1000 ug/disc after 24 hrs by disc diffusion assay
Type: functional
Conditions: read-out: IZ
Method in brief: (§6)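 Disc diffusion on Mueller Hinton agar. Bacteria were grown 24 h at 37 °C in MHB and diluted to about 10^4 CFU/ml, swabbed onto plates and dried 10 min. Discs were loaded at 1000 μg/disc and held 30 min at room temperature for diffusion. Solvent served as negative control. After 24 h at 37 °C, inhibition zones were read in mm; run twice.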

Structure (SMILES)	zone of inhibition at 1000 µg/disc [mm]
CN1CC2=C(C(=O)c3ccccc3C2=O)C12C(=O)Nc1ccc(I)cc12 (centres undefined)	8
C#CCN1C(=O)C2(C3=C(CN2C)C(=O)c2ccccc2C3=O)c2ccccc21 (centres undefined)	10

Tested on: not listed separately
Experiment: Antifungal activity against Malassezia pachydermatis after 48 to 72 hrs by twofold serial dilution method
Type: functional
Conditions: not given
Method in brief: as §5

Structure (SMILES)	MIC [µg/mL]
CN1CC2=C(C(=O)c3ccccc3C2=O)C12C(=O)Nc1ccc(I)cc12 (centres undefined)	125 (≈ 274 µM)
C#CCN1C(=O)C2(C3=C(CN2C)C(=O)c2ccccc2C3=O)c2ccccc21 (centres undefined)	250 (≈ 679 µM)

Tested on: not listed separately
Experiment: Antifungal activity against Malassezia pachydermatis at 1000 ug/disc after 48 hrs by disc diffusion assay
Type: functional
Conditions: not given
Method in brief: as §3

Structure (SMILES)	inhibition zone (IZ) [mm]
CN1CC2=C(C(=O)c3ccccc3C2=O)C12C(=O)Nc1ccc(I)cc12 (centres undefined)	14
C#CCN1C(=O)C2(C3=C(CN2C)C(=O)c2ccccc2C3=O)c2ccccc21 (centres undefined)	10

Tested on: Candida albicans
Experiment: Antifungal activity against Candida albicans MTCC 227 at 1000 ug/disc after 48 hrs by disc diffusion assay
Type: functional
Conditions: MTCC 227, 48 h, read-out: IZ
Method in brief: as §3

Structure (SMILES)	zone of inhibition at 1000 µg/disc [mm]
CN1CC2=C(C(=O)c3ccccc3C2=O)C12C(=O)Nc1ccc(I)cc12 (centres undefined)	11
C#CCN1C(=O)C2(C3=C(CN2C)C(=O)c2ccccc2C3=O)c2ccccc21 (centres undefined)	10

Tested on: Micrococcus luteus
Experiment: Antibacterial activity against Micrococcus luteus at 1000 ug/disc after 24 hrs by disc diffusion assay
Type: functional
Conditions: read-out: IZ
Method in brief: as §1

Structure (SMILES)	zone of inhibition at 1000 µg/disc [mm]
CN1CC2=C(C(=O)c3ccccc3C2=O)C12C(=O)Nc1ccc(I)cc12 (centres undefined)	15
C#CCN1C(=O)C2(C3=C(CN2C)C(=O)c2ccccc2C3=O)c2ccccc21 (centres undefined)	12

Tested on: Klebsiella aerogenes
Experiment: Antibacterial activity against Enterobacter aerogenes MTCC 111 after 24 hrs by twofold serial dilution method
Type: functional
Conditions: MTCC 111, 24 h
Method in brief: as §2

Structure (SMILES)	MIC [µg/mL]
CN1CC2=C(C(=O)c3ccccc3C2=O)C12C(=O)Nc1ccc(I)cc12 (centres undefined)	250 (≈ 548 µM)
C#CCN1C(=O)C2(C3=C(CN2C)C(=O)c2ccccc2C3=O)c2ccccc21 (centres undefined)	250 (≈ 679 µM)

Tested on: Botrytis cinerea
Experiment: Antifungal activity against Botrytis cinerea after 48 to 72 hrs by twofold serial dilution method
Type: functional
Conditions: not given
Method in brief: as §5

Structure (SMILES)	MIC [µg/mL]
CN1CC2=C(C(=O)c3ccccc3C2=O)C12C(=O)Nc1ccc(I)cc12 (centres undefined)	250 (≈ 548 µM)
C#CCN1C(=O)C2(C3=C(CN2C)C(=O)c2ccccc2C3=O)c2ccccc21 (centres undefined)	250 (≈ 679 µM)

Tested on: Klebsiella pneumoniae
Experiment: Antibacterial activity against Klebsiella pneumoniae MTCC 109 after 24 hrs by twofold serial dilution method
Type: functional
Conditions: MTCC 109, 24 h
Method in brief: as §2

Structure (SMILES)	MIC [µg/mL]
CN1CC2=C(C(=O)c3ccccc3C2=O)C12C(=O)Nc1ccc(I)cc12 (centres undefined)	250 (≈ 548 µM)
C#CCN1C(=O)C2(C3=C(CN2C)C(=O)c2ccccc2C3=O)c2ccccc21 (centres undefined)	250 (≈ 679 µM)

Tested on: Salmonella enterica subsp. enterica serovar Paratyphi B
Experiment: Antibacterial activity against Salmonella paratyphi B at 1000 ug/disc after 24 hrs by disc diffusion assay
Type: functional
Conditions: read-out: IZ
Method in brief: as §6

Structure (SMILES)	zone of inhibition at 1000 µg/disc [mm]
CN1CC2=C(C(=O)c3ccccc3C2=O)C12C(=O)Nc1ccc(I)cc12 (centres undefined)	7
C#CCN1C(=O)C2(C3=C(CN2C)C(=O)c2ccccc2C3=O)c2ccccc21 (centres undefined)	10

Tested on: Salmonella typhimurium
Experiment: Antibacterial activity against Salmonella Typhimurium MTCC 1251 at 1000 ug/disc after 24 hrs by disc diffusion assay
Type: functional, Salmonella enterica subsp. enterica serovar Typhimurium
Conditions: Salmonella enterica, MTCC 1251, 24 h; read-out: IZ
Method in brief: as §1

Structure (SMILES)	zone of inhibition at 1000 µg/disc [mm]
CN1CC2=C(C(=O)c3ccccc3C2=O)C12C(=O)Nc1ccc(I)cc12 (centres undefined)	14
C#CCN1C(=O)C2(C3=C(CN2C)C(=O)c2ccccc2C3=O)c2ccccc21 (centres undefined)	15

Tested on: Staphylococcus aureus
Experiment: Antibacterial activity against Staphylococcus aureus MTCC 96 at 1000 ug/disc after 24 hrs by disc diffusion assay
Type: functional
Conditions: MTCC 96, 24 h, read-out: IZ
Method in brief: as §1

Structure (SMILES)	zone of inhibition at 1000 µg/disc [mm]
CN1CC2=C(C(=O)c3ccccc3C2=O)C12C(=O)Nc1ccc(I)cc12 (centres undefined)	16
C#CCN1C(=O)C2(C3=C(CN2C)C(=O)c2ccccc2C3=O)c2ccccc21 (centres undefined)	13

Tested on: Staphylococcus aureus
Experiment: Antibacterial activity against Staphylococcus aureus MTCC 96 after 24 hrs by twofold serial dilution method
Type: functional
Conditions: MTCC 96, 24 h
Method in brief: as §2

Structure (SMILES)	MIC [µg/mL]
CN1CC2=C(C(=O)c3ccccc3C2=O)C12C(=O)Nc1ccc(I)cc12 (centres undefined)	62.5 (≈ 137 µM)
C#CCN1C(=O)C2(C3=C(CN2C)C(=O)c2ccccc2C3=O)c2ccccc21 (centres undefined)	125 (≈ 339 µM)
